In ChEMBL document CHEMBL1649126, “Debio 025, a cyclophilin binding molecule, is highly efficient in clearing hepatitis C virus (HCV) replicon-containing cells when used alone or in combination with specifically targeted antiviral therapy for HCV (STAT-C) inhibitors” (Antimicrob Agents Chemother, 2009):
Activity calls are given as the source filed them. The rule behind the calls is not given here.

Columns and labels:
Hepatitis C virus [1] = test: Antiviral activity against HCV genotype 1b infected in human Huh-9-13 cells assessed as reduction in viral replication after 3 days by quantitative RT-PCR; type: functional, organism-based, Hepacivirus hominis; details: 72 h
Outline: (§1)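 Huh 9-13 cells carrying a subgenomic HCV replicon were seeded at 5 x 10^3 cells/well in medium with G418 and incubated 24 h at 37°C. Serial dilutions were then added in G418-free medium for 3 days. Cells were lysed, heated 15 min at 75°C, and replicon RNA was quantified by RT-qPCR against a neomycin plasmid standard. EC50 is the 50% RNA reduction versus untreated cells.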

Hepatitis C virus [2] = test: Antiviral activity against compound-resistant HCV genotype 1b infected in human Huh-9-13 cells assessed as reduction in viral replication after 3 days by quantitative RT-PCR; type: functional, organism-based, Hepacivirus hominis; details: 72 h; outline: as §1
Hepatitis C virus [3] = test: Antiviral activity against cyclosporine-resistant HCV genotype 1b infected in human Huh-9-13 cells assessed as reduction in viral replication after 3 days by quantitative RT-PCR; type: functional, organism-based, Hepacivirus hominis; details: 72 h; outline: as §1
Hepatitis C virus [4] = test: Antiviral activity against 2'-C-methyl-2'-fluoro-cytidine-resistant HCV genotype 1b infected in human Huh-9-13 cells assessed as reduction in viral replication after 3 days by quantitative RT-PCR; type: functional, organism-based, Hepacivirus hominis; details: 72 h; outline: as §1
Hepatitis C virus [5] = test: Antiviral activity against R479-resistant HCV genotype 1b infected in human Huh-9-13 cells assessed as reduction in viral replication after 3 days by quantitative RT-PCR; type: functional, organism-based, Hepacivirus hominis; details: 72 h; outline: as §1
Hepatitis C virus [6] = test: Antiviral activity against BILN 2061-resistant HCV genotype 1b infected in human Huh-9-13 cells assessed as reduction in viral replication after 3 days by quantitative RT-PCR; type: functional, organism-based, Hepacivirus hominis; details: 72 h; outline: as §1
Hepatitis C virus [7] = test: Antiviral activity against VX 950-resistant HCV genotype 1b infected in human Huh-9-13 cells assessed as reduction in viral replication after 3 days by quantitative RT-PCR; type: functional, organism-based, Hepacivirus hominis; details: 72 h; outline: as §1
Hepatitis C virus [8] = test: Antiviral activity against HCV genotype 1b infected in human Huh-9-13 cells assessed as reduction in viral replication selected after 2 passages at 30 ug/ml by quantitative RT-PCR; type: functional, organism-based; details: Hepacivirus hominis
Outline: (§2)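 Huh 9-13 replicon cells were seeded at 3 x 10^5 per 25-cm2 flask without G418, with compound. They were passaged at about 90% confluence and reseeded at 3 x 10^5 with the same concentration. HCV RNA was measured by RT-qPCR at each passage as % of the untreated control at the same passage. In rebound, compound was removed and G418 (1,000 µg/ml) restored.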

Hepatitis C virus [9] = test: Antiviral activity against HCV genotype 1b infected in human Huh-9-13 cells assessed as reduction in viral replication selected after 3 passages at 30 ug/ml by quantitative RT-PCR; type: functional, organism-based; details: Hepacivirus hominis; outline: as §2
Hepatitis C virus [10] = test: Antiviral activity against HCV genotype 1b infected in human Huh-9-13 cells assessed as reduction in viral replication selected after 5 passages at 4 uM by quantitative RT-PCR; type: functional, organism-based; details: Hepacivirus hominis
Outline: (§3)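 Resistant replicons were selected by passaging Huh 9-13 cells under 1 mg/ml G418 with gradually increasing inhibitor concentrations.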

Hepatitis C virus [11] = test: Antiviral activity against HCV genotype 1b infected in human Huh-9-13 cells assessed as reduction in viral replication selected after 7 passages at 15 uM by quantitative RT-PCR relative to wild type virus; type: functional, Hepacivirus hominis; outline: as §3
Hepatitis C virus [12] = test: Antiviral activity against HCV genotype 1b infected in human Huh-9-13 cells assessed as reduction in viral replication selected after 5 passages at 4 uM by quantitative RT-PCR relative to wild type virus; type: functional, Hepacivirus hominis; outline: as §3
Hepatitis C virus [13] = test: Antiviral activity against HCV genotype 1b infected in human Huh-9-13 cells assessed as reduction in viral replication selected at 0.5 uM by quantitative RT-PCR; type: functional, organism-based; details: Hepacivirus hominis
Hepatitis C virus [14] = test: Antiviral activity against HCV genotype 1b infected in human Huh-9-13 cells assessed as reduction in viral replication selected at 0.1 uM by quantitative RT-PCR; type: functional, organism-based; details: Hepacivirus hominis
Hepatitis C virus [15] = test: Antiviral activity against HCV genotype 1b infected in human Huh-9-13 cells assessed as reduction in viral replication selected after 1 passages at 0.82 uM by quantitative RT-PCR; type: functional, Hepacivirus hominis; outline: as §2
Hepatitis C virus [16] = test: Antiviral activity against HCV genotype 1b infected in human Huh-9-13 cells assessed as reduction in viral replication selected after 1 passages at 5 ug/ml by quantitative RT-PCR; type: functional, Hepacivirus hominis; outline: as §2
Hepatitis C virus [17] = test: Antiviral activity against HCV genotype 1b infected in human Huh-9-13 cells assessed as reduction in viral replication selected after 2 passages at 5 ug/ml by quantitative RT-PCR; type: functional, organism-based; details: Hepacivirus hominis; outline: as §2
Hepatitis C virus [18] = test: Antiviral activity against HCV genotype 1b infected in human Huh-9-13 cells assessed as reduction in viral replication selected after 2 passages at 1 ug/ml by quantitative RT-PCR; type: functional, organism-based; details: Hepacivirus hominis; outline: as §2
Hepatitis C virus [19] = test: Antiviral activity against HCV genotype 1b infected in human Huh-9-13 cells assessed as reduction in viral replication selected after 3 passages at 1 ug/ml by quantitative RT-PCR […]; type: functional, organism-based; details: Hepacivirus hominis
Hepatitis C virus [20] = test: Antiviral activity against HCV genotype 1b infected in human Huh-9-13 cells assessed as reduction in viral replication selected after 7 passages at 5 ug/ml by quantitative RT-PCR […]; type: functional, organism-based; details: Hepacivirus hominis
Hepatitis C virus [21] = test: Antiviral activity against HCV genotype 1b infected in human Huh-9-13 cells assessed as reduction in viral replication selected after 7 passages at 30 ug/ml by quantitative RT-PCR […]; type: functional, organism-based; details: Hepacivirus hominis
[22] = Cytotoxicity against human Huh-9-13 cells at 1 ug/ml after 3 days by MTT assay; type: cell-based; details: 72 h
[23] = Cytotoxicity against human Huh-9-13 cells at 5 ug/ml after 3 days by MTT assay; type: cell-based; details: 72 h
[24] = Cytotoxicity against human Huh-9-13 cells at 30 ug/ml after 3 days by MTT assay; type: cell-based; details: 72 h
Hepatitis C virus [25] = test: Antiviral activity against HCV genotype 1b infected in human Huh-9-13 cells assessed as reduction in viral replication selected after 7 passages at 0.25 ug/ml by quantitative RT-PCR; type: functional, organism-based; details: Hepacivirus hominis
Outline: (§4)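 Clearance-rebound in Huh 9-13 replicon cells over seven consecutive passages without G418, using twofold dilutions from 0.50 to 0.016 µg/ml. Rebound passages omitted compound under 1,000 µg/ml G418. Remaining HCV RNA was measured by RT-qPCR each passage as % of the untreated control at the same passage number.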

Hepatitis C virus [26] = test: Antiviral activity against HCV genotype 1b infected in human Huh-9-13 cells assessed as reduction in viral replication selected after 8 passages at 0.25 ug/ml by quantitative RT-PCR; type: functional, organism-based; details: Hepacivirus hominis; outline: as §4
Hepatitis C virus [27] = test: Antiviral activity against HCV genotype 1b infected in human Huh-9-13 cells assessed as reduction in viral replication selected after 5 passages at 1 uM by quantitative RT-PCR; type: functional, organism-based; details: Hepacivirus hominis; outline: as §3
Hepatitis C virus [28] = test: Antiviral activity against HCV genotype 1b infected in human Huh-9-13 cells assessed as reduction in viral replication selected after 5 passages at 1 uM by quantitative RT-PCR relative to wild type virus; type: functional, Hepacivirus hominis
Hepatitis C virus [29] = test: Antiviral activity against HCV genotype 1b infected in human Huh-9-13 cells assessed as reduction in viral replication selected after 6 passages at 2 uM by quantitative RT-PCR; type: functional, organism-based; details: Hepacivirus hominis; outline: as §3
Hepatitis C virus [30] = test: Antiviral activity against HCV genotype 1b infected in human Huh-9-13 cells assessed as reduction in viral replication selected after 6 passages at 2 uM by quantitative RT-PCR relative to wild type virus; type: functional, Hepacivirus hominis; outline: as §3

Compound	EC50 (Hepatitis C virus [1]) [nM]	EC50 (Hepatitis C virus [2]) [nM]	EC50 (Hepatitis C virus [3]) [nM]	EC50 (Hepatitis C virus [4]) [nM]	EC50 (Hepatitis C virus [5]) [nM]	EC50 (Hepatitis C virus [6]) [nM]	EC50 (Hepatitis C virus [7]) [nM]	also measured
C[C@@]1(O)[C@H](O)[C@@H](CO)O[C@H]1n1ccc(N)nc1=O	410	110	210	30200	1160	40	1010	–
NC(=O)c1ncn([C@@H]2O[C@H](CO)[C@@H](O)[C@H]2O)n1	–	–	–	–	–	–	–	inhibition (Hepatitis C virus [8]): inactive; inhibition (Hepatitis C virus [9]): inactive
[N-]=[N+]=N[C@]1(CO)O[C@@H](n2ccc(N)nc2=O)[C@H](O)[C@@H]1O [4'-AZIDOCYTIDINE]	–	120	260	3380	15600	20	690	Activity (Hepatitis C virus [10]): inactive; fold change (FC) (Hepatitis C virus [11]): 8; fold change (FC) (Hepatitis C virus [12]): 3; inhibition (Hepatitis C virus [13]): Active; inhibition (Hepatitis C virus [14]): inactive
C/C=C/C[C@@H](C)[C@@H](O)[C@H]1C(=O)N[C@@H](CC)C(=O)N(C)[C@H](C)C(=O)N(CC)[C@@H](C(C)C)C(=O)N[C@@H](C(C)C)C(=O)N(C)[C@@H](CC(C)C)C(=O)N[C@@H](C)C(=O)N[C@H](C)C(=O)N(C)[C@@H](CC(C)C)C(=O)N(C)[C@@H](CC(C)C)C(=O)N(C)[C@@H](C(C)C)C(=O)N1C [ALISPORIVIR]	40	2720	3010	410	2760	4	360	inhibition at 0.82 µM (Hepatitis C virus [15]): 96.5%; inhibition at 5 µg/mL (Hepatitis C virus [16]): 96.5%; inhibition (Hepatitis C virus [17]): inactive; inhibition (Hepatitis C virus [18]): inactive; Activity (Hepatitis C virus [19]): Active; inhibition (Hepatitis C virus [20]): inactive; inhibition (Hepatitis C virus [21]): inactive; Activity [22]: Non-toxic; Activity [23]: Non-toxic; Activity [24]: Non-toxic; inhibition (Hepatitis C virus [25]): Active; Activity (Hepatitis C virus [26]): Active
COc1ccc2c(O[C@@H]3C[C@H]4C(=O)N[C@]5(C(=O)O)C[C@H]5/C=C\CCCCC[C@H](NC(=O)OC5CCCC5)C(=O)N4C3)cc(-c3csc(NC(C)C)n3)nc2c1 [CILUPREVIR]	–	100	170	290	2160	1250	310	inhibition (Hepatitis C virus [27]): inactive; fold change (FC) (Hepatitis C virus [28]): 50
C/C=C/C[C@@H](C)[C@@H](O)[C@H]1C(=O)N[C@@H](CC)C(=O)N(C)CC(=O)N(C)[C@@H](CC(C)C)C(=O)N[C@@H](C(C)C)C(=O)N(C)[C@@H](CC(C)C)C(=O)N[C@@H](C)C(=O)N[C@H](C)C(=O)N(C)[C@@H](CC(C)C)C(=O)N(C)[C@@H](CC(C)C)C(=O)N(C)[C@@H](C(C)C)C(=O)N1C [CYCLOSPORINE]	–	350	3850	400	1980	4	490	–
CCC[C@H](NC(=O)[C@@H]1[C@H]2CCC[C@H]2CN1C(=O)[C@@H](NC(=O)[C@@H](NC(=O)c1cnccn1)C1CCCCC1)C(C)(C)C)C(=O)C(=O)NC1CC1 [TELAPREVIR]	580	90	–	1020	–	790	14000	inhibition at 0.82 µM (Hepatitis C virus [15]): 96.5%; inhibition at 5 µg/mL (Hepatitis C virus [16]): 96.5%; inhibition (Hepatitis C virus [17]): inactive; inhibition (Hepatitis C virus [18]): inactive; inhibition (Hepatitis C virus [29]): inactive; fold change (FC) (Hepatitis C virus [30]): 4
